“Also recorded” adds a separate entry of the source. Each block holds one compound with its values, some of them ahead of it.
What was measured:
CL1-0 cells [1] = assay: Subcellular localization by epi-fluorescence/confocal microscopy; type: cell-based, human; conditions: for subcellular localization (nucleus versus mitochondria): CL1-0 human lung cancer cells, fluorescence microscopy
MRC-5 cells [2] = assay: as above; type: cell-based, human
MCF-7 cells = assay: Subcellular localization by fluorescence microscopy; type: cell-based, human; conditions: drug-sensitive MCF-7, 5 µM BMVC
MCF-7/ADR cells [3] = assay: as above; type: cell-based, human
CL1-0 cells [4] = assay: Flow cytometry of fluorescence intensity; type: cell-based, human
Procedure, shortened: (§1)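 CL1-0 and MRC-5 cells were loaded with 1 µM carbazole dication for 5 h and exposed to 0, 0.5 or 1 mM lysosomotropic agent. Mean fluorescence was taken at 564–606 nm with 488 nm excitation and expressed as a ratio across treatments; three independent experiments.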

MRC-5 cells [5] = assay: Flow cytometry of fluorescence intensity; type: cell-based, human; conditions: MRC-5, LeuLeuOMe treatment
Procedure, shortened: as §1

MCF-7/ADR cells [6] = assay: Flow cytometry of relative fluorescence changes; type: cell-based, human; conditions: for relative fluorescence change upon verapamil: 50 µM verapamil (P-glycoprotein inhibition); for relative fluorescence change upon LeuLeuOMe: 0.5 mM LeuLeuOMe
normal and cancer cells = assay: Low temperature; type: cell-based; conditions: incubation at 4°C, energy-dependent mechanisms inhibited
Procedure, shortened: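 Cells were precooled at 4°C for 1 h to block energy-dependent uptake, then incubated with 1 µM test compound for 1 h. Cells were co-stained for 10 min with 1 ng ml−1 Hoechst 33342 (membrane-permeant) or Hoechst 33258 (impermeant) as controls. Imaging was by epi-fluorescence microscopy.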

[7] = system: primary human normal foreskin fibroblast cell line (BJ); assay: Cytoplasmic microinjection; type: cell-based; conditions: BJ cells, 5 min after injection
Procedure, shortened: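 BJ primary foreskin fibroblasts were grown on glass coverslips in EMEM with 10% FBS. At 37°C, the cytoplasm was co-microinjected with 170 µM test compound and 2.5 mg ml−1 Texas Red 70-kDa dextran, which cannot cross nuclear pores. After 5 min incubation, cells were moved to fresh CO2-independent medium and imaged live.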

[8] = Lipophilicity, n-octanol/water partition; type: physicochemical
Procedure, shortened: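 Shake-flask method: n-octanol and water were premixed and left overnight. Test compound was added to the aqueous phase at 500 µM and mixed with an equal volume of n-octanol. Absorbance was measured in each phase, and log P was calculated as log[Ao/Aw].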

MRC-5 cells [9] = assay: Lysosomal membrane permeabilization; type: cell-based, human
CL1-0 cells [10] = assay: Lysosomal membrane permeabilization; type: cell-based, human
normal cells = assay: Effect of lysosomal pH-raising agents on nuclear fluorescence of BMVC; type: cell-based; conditions: agents raise internal pH of lysosomes
MCF-7/ADR cells [11] = assay: Cytotoxicity of doxorubicin; type: cell-based; conditions: Homo sapiens, NCI/ADR-RES, read-out: cytotoxicity IC50

SMILES: C[n+]1ccc(C=Cc2ccc3[nH]c4ccc(C=Cc5cc[n+](C)cc5)cc4c3c2)cc1.[I-].[I-] [BMVC, 3,6-bis(1-methyl-4-vinylpyridinium) carbazole diiodide]
- lysosomal retention / co-localization with LysoTracker (CL1-0 cells [1]; CL1-0 cancer cells, confocal microscopy): partially colocalized with MitoTracker red, but not LysoTracker red
- subcellular localization (nucleus versus mitochondria) (CL1-0 cells [1]): strong fluorescent signal was observed in the nuclei; also recorded: localize to the nuclei to a greater extent than the mitochondria
- fluorescent signal in cancer cell nuclei upon DNase treatment (CL1-0 cells [1]; fixed CL1-0 cells, DNase): dramatically reduced
- fluorescent signal in cancer cell nuclei upon RNase treatment (CL1-0 cells [1]; fixed CL1-0 cells, RNase): moderately reduced
- BMVC fluorescence localization after LeuLeuOMe (MRC-5 cells [2]; MRC-5, 5 µM BMVC 24 h then LeuLeuOMe 0.5 mM 1 h): can be detected in the nucleus
- nuclear fluorescence in fixed and permeabilized cells (MRC-5 cells [2]; MRC-5 fixed and permeabilized (4% formaldehyde, 0.1% Triton X-100)): strong BMVC fluorescence similar to that in CL1-0 cells
- lysosomal retention / co-localization with LysoTracker (MRC-5 cells [2]; MRC-5 normal lung cells, confocal microscopy): colocalized with LysoTracker red but not MitoTracker red
- nuclear fluorescence (MRC-5 cells [2]; MRC-5 normal lung cells, fluorescence microscopy): no fluorescence was observed in the nuclei
- subcellular localization (MCF-7 cells): released from the lysosomes and entered the nucleus
- nuclear fluorescence upon LeuLeuOMe treatment (MCF-7/ADR cells [3]; MCF-7/ADR, LeuLeuOMe, confocal microscopy): increased nuclear BMVC fluorescence
- subcellular localization / lysosomal retention (MCF-7/ADR cells [3]; drug-resistant MCF-7/ADR): localized to the lysosomes; also recorded: retained in the lysosomes
- time-dependent fluorescent intensity (CL1-0 cells [4]; 1 µM BMVC, flow cytometry, CL1-0 compared with MRC-5): significantly higher in CL1-0 than in MRC-5 cells
- BMVC fluorescence change after LeuLeuOMe (CL1-0 cells [4]; CL1-0, LeuLeuOMe treatment): small increase in BMVC fluorescence
- BMVC fluorescence intensity change after LeuLeuOMe (MRC-5 cells [5]): increase in the fluorescence intensity
- relative fluorescence change upon verapamil (MCF-7/ADR cells [6]): without affecting BMVC fluorescence
- relative fluorescence change upon LeuLeuOMe (MCF-7/ADR cells [6]): more than tenfold
- fluorescence detected in cells at 4°C (uptake) (normal and cancer cells): not detected
- localization after microinjection into the cytoplasm [7]: rapidly accumulated in the nuclei

- lipophilicity (log P), in words [8]: lower lipophilicity
SMILES: C[n+]1ccc(/C=C/c2ccc3c(c2)c2cc(/C=C/c4cc[n+](C)cc4)ccc2n3CCOCCOCCOCC[N+]2(C)CCCCC2)cc1.[I-].[I-].[I-] [BMVC-8C3O]
- subcellular localization (nucleus versus mitochondria) (CL1-0 cells [1]): localized to both the nucleus and the mitochondria

SMILES: CN1CCN(c2ccc3[nH]c(-c4ccc5[nH]c(-c6ccc(O)cc6)nc5c4)nc3c2)CC1 [Hoechst 33258]
- fluorescence detected in cells at 4°C (uptake) (normal and cancer cells): not detected

SMILES: CCOc1ccc(-c2nc3ccc(-c4nc5ccc(N6CCN(C)CC6)cc5[nH]4)cc3[nH]2)cc1 [Hoechst 33342]
- fluorescence detected in cells at 4°C (uptake) (normal and cancer cells): readily detected in the cells

SMILES: COC(=O)[C@H](CC(C)C)NC(=O)[C@@H](N)CC(C)C [LeuLeuOMe, L-leucyl-L-leucine methyl ester]
- lysosomal membrane permeabilization (MRC-5 cells [9]): increases lysosomal membrane permeabilization
- lysosomal membrane permeabilization (CL1-0 cells [10]): increases lysosomal membrane permeabilization

SMILES: Cl.N [NH4Cl, ammonium chloride]
- effect on nuclear fluorescence of BMVC (normal cells): increased nuclear fluorescence of BMVC

SMILES: CCN(CC)CCCC(C)Nc1ccnc2cc(Cl)ccc12 (centres unmarked) [chloroquine]
- effect on nuclear fluorescence of BMVC (normal cells): increased nuclear fluorescence of BMVC

SMILES: COc1cccc2c1C(=O)c1c(O)c3c(c(O)c1C2=O)C[C@@](O)(C(=O)CO)C[C@@H]3O[C@H]1C[C@H](N)[C@H](O)[C@H](C)O1 [doxorubicin, reference compound]
- relative fluorescence change upon verapamil (MCF-7/ADR cells [6]): increased twofold
- relative fluorescence change upon LeuLeuOMe (MCF-7/ADR cells [6]): no difference in doxorubicin fluorescence
- IC50 (MCF-7/ADR cells [11]): ≥ 20 µM

— paper PMC3915044 (Integrative biology : quantitative biosciences from nano to …, 2013)
